Test results as given in the M2OR odorant receptor database.
Residue numbers refer to the chain shown, from its start.

What was measured:
Settings in all cases: stereoisomer not certain
OR4D1 (Homo sapiens) = OR4D1 (Homo sapiens) (UniProt Q15615)
How it was run: (§1)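 Transient luciferase assays in mammalian cell lines were common, though methods varied by source. The values come from published papers and their supplementary material, with extra details from the original authors when needed. Responsive refers to a measured signal the original authors judged statistically different from baseline, and non-responsive (inactive) to the remainder.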

OR4D10 (Homo sapiens) = OR4D10 (Homo sapiens) (UniProt Q8NGI6)
How it was run: as §1

OR4D11 (Homo sapiens) = OR4D11 (Homo sapiens) (UniProt Q8NGI4)
How it was run: as §1

OR4D2 (Homo sapiens) = OR4D2 (Homo sapiens) (UniProt P58180)
How it was run: as §1

OR4D5 (Homo sapiens) = OR4D5 (Homo sapiens) (UniProt Q8NGN0)
How it was run: as §1

OR4D6 (Homo sapiens) = OR4D6 (Homo sapiens) (UniProt Q8NGJ1)
How it was run: as §1

OR4D9 (Homo sapiens) = OR4D9 (Homo sapiens) (UniProt Q8NGE8)
How it was run: as §1

OR4E2 (Homo sapiens) = molecular target: T1, OR4E2 (Homo sapiens) (UniProt Q8NGC2)
T1 sequence (whole entry): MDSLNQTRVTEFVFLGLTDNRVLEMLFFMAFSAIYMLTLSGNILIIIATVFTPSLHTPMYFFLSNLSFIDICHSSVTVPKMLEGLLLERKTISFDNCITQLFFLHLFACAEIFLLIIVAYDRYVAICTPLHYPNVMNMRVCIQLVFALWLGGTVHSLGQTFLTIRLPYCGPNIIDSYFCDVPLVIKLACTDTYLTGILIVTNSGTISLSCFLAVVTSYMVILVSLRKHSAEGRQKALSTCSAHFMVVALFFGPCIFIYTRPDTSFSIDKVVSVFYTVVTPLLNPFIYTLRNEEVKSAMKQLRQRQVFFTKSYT
How it was run: as §1

OR4F15 (Homo sapiens) = molecular target: T2, OR4F15 (Homo sapiens) (UniProt Q8NGB8)
T2 sequence (whole entry): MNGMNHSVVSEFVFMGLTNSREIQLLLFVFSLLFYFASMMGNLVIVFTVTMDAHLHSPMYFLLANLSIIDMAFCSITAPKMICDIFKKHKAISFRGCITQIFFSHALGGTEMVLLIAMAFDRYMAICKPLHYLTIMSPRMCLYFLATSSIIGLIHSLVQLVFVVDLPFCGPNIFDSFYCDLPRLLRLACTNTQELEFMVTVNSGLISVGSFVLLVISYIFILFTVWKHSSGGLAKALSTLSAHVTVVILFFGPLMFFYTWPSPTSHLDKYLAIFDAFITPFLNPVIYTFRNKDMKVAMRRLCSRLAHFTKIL
How it was run: as §1

OR4E2 = test system: T3, OR4E2
T3 sequence (whole entry): T1 sequence (whole entry) with V118M, Q234R
How it was run: as §1

OR4E1 (Homo sapiens) = OR4E1 (Homo sapiens) (UniProt P0C645)
How it was run: as §1

OR4CB P8T = test system: T4, OR4CB P8T
T4 sequence (whole entry): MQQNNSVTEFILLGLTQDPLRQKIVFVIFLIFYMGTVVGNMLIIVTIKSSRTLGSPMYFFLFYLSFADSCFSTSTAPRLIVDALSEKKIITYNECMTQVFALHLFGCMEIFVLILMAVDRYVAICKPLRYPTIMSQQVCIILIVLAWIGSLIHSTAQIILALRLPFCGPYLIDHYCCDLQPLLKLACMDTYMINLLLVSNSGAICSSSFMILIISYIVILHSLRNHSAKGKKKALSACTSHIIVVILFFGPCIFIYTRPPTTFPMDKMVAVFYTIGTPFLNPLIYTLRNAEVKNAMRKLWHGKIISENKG
How it was run: as §1

OR4CC = test system: OR4CC
How it was run: as §1

OR4CD V133I = test system: OR4CD V133I
How it was run: as §1

OR4CF = test system: OR4CF
How it was run: as §1

OR4CG T76A = test system: T5, OR4CG T76A
T5 sequence (whole entry): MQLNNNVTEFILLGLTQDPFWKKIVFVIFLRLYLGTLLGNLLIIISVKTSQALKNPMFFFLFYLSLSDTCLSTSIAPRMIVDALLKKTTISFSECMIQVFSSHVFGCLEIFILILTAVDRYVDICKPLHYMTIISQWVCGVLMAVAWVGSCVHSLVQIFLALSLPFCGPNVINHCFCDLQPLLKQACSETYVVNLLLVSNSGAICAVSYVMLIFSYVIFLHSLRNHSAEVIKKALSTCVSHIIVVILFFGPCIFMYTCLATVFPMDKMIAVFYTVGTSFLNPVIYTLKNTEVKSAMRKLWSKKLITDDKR
How it was run: as §1

OR4D1 = test system: OR4D1
How it was run: as §1

OR4D2 = test system: OR4D2
How it was run: as §1

OR4D6 = test system: OR4D6
How it was run: as §1

OR4E2 A119T = test system: T6, OR4E2 A119T
T6 sequence (whole entry): T1 sequence (whole entry) with V118M, A119T, Q234R
How it was run: as §1

Measured: odorant receptor agonist call;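 note: active if original authors judged signal statistically different from baseline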

Sequence of OR4CC (as listed by the source): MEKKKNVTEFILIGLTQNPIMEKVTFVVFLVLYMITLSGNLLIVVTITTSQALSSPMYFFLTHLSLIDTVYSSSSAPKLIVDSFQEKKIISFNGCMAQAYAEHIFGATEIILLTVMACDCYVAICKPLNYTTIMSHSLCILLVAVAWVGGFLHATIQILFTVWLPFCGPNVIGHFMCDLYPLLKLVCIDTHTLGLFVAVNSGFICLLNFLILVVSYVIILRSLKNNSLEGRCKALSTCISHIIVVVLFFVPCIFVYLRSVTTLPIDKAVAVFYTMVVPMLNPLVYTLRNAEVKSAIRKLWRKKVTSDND
Sequence of OR4CF (as listed by the source): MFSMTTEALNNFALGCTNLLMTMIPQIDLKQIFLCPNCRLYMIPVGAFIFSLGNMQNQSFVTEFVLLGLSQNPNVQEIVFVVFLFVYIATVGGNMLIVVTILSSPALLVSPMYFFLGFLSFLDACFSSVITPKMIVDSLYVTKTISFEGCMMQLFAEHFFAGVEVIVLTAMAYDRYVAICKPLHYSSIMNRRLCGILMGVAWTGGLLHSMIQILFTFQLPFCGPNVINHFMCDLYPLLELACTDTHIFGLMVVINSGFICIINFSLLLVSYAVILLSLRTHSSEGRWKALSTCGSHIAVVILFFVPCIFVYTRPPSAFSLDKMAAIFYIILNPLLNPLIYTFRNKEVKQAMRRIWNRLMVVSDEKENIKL
Sequence of OR4D6 (Homo sapiens) (Q8NGJ1 whole entry): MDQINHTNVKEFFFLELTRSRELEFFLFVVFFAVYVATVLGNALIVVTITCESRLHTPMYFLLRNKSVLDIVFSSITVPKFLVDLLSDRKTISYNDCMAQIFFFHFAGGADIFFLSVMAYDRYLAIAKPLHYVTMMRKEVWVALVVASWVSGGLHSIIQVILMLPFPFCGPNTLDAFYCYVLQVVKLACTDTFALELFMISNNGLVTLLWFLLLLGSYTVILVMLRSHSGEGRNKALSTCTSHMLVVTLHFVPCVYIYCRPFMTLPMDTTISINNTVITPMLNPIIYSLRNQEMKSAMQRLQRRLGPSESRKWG
Sequence of OR4D10 (Homo sapiens) (Q8NGI6 whole entry): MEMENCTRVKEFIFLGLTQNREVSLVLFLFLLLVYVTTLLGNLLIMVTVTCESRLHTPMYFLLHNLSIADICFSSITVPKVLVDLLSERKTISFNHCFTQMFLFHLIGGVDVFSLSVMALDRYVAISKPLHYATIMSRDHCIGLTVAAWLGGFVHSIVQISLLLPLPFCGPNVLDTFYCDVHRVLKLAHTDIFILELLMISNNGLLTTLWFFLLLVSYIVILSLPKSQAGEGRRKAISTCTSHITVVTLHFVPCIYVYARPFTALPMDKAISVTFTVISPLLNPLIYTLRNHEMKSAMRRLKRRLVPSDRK
Sequence of OR4D1 (as listed by the source): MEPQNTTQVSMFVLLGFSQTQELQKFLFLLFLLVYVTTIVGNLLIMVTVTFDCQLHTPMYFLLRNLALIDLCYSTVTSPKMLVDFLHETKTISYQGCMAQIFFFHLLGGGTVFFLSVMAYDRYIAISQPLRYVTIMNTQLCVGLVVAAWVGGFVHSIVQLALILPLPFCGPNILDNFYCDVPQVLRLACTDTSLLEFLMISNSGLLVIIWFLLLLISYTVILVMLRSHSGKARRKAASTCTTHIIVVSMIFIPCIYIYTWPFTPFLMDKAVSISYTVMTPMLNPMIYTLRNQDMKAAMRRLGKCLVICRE
Sequence of OR4D9 (Homo sapiens) (Q8NGE8 whole entry): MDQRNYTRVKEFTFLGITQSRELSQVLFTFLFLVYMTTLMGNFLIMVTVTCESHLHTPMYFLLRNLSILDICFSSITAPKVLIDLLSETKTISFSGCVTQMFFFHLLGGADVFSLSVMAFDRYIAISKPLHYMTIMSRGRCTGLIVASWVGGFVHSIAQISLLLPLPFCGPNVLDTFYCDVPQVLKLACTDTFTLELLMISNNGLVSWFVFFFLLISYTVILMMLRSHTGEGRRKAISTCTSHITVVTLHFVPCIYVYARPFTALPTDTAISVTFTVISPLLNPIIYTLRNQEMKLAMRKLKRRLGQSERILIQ
Sequence of OR4D1 (Homo sapiens) (Q15615 whole entry): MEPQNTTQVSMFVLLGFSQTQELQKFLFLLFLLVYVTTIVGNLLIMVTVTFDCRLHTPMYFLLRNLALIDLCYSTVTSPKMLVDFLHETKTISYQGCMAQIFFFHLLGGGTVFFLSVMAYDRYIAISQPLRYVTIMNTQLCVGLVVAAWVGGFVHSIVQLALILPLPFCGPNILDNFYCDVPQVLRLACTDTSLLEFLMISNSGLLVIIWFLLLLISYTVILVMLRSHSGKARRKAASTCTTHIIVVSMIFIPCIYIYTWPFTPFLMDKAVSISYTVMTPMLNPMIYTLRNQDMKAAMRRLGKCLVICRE
Sequence of OR4CD V133I (as listed by the source, stated change not applied): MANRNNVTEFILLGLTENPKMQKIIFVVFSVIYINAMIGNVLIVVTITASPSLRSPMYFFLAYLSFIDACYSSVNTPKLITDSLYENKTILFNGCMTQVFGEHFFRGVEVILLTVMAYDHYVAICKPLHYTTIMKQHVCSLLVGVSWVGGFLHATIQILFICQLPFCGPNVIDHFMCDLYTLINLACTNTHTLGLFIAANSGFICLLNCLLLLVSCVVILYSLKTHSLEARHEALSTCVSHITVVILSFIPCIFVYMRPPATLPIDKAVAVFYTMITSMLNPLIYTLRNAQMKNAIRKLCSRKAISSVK
Sequence of OR4D2 (as listed by the source): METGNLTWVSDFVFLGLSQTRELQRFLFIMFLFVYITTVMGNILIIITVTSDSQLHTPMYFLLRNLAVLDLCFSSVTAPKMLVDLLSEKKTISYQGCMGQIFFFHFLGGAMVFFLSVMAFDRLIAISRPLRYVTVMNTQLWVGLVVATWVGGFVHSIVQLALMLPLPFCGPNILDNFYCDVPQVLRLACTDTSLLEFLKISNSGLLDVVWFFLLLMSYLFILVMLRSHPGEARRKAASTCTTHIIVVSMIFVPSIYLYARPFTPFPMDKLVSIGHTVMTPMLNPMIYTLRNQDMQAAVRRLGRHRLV
Sequence of OR4D6 (as listed by the source): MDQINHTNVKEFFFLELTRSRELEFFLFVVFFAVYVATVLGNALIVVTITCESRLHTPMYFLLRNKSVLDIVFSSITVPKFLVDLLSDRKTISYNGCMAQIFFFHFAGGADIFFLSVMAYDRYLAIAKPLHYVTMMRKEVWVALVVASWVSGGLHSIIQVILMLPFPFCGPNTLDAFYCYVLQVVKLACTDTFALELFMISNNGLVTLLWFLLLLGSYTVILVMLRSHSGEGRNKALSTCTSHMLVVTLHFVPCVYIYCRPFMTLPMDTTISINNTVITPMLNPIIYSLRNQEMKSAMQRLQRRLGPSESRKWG
Sequence of OR4D5 (Homo sapiens) (Q8NGN0 whole entry): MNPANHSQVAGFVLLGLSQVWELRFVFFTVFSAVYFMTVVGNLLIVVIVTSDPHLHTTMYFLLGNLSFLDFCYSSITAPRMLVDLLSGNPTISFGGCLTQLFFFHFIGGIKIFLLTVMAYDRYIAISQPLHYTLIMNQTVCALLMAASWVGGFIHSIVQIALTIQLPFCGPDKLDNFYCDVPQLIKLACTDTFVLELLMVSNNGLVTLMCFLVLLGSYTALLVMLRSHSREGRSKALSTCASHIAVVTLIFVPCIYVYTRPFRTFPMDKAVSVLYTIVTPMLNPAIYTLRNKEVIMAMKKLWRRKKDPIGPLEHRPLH
Sequence of OR4D2 (Homo sapiens) (P58180 whole entry): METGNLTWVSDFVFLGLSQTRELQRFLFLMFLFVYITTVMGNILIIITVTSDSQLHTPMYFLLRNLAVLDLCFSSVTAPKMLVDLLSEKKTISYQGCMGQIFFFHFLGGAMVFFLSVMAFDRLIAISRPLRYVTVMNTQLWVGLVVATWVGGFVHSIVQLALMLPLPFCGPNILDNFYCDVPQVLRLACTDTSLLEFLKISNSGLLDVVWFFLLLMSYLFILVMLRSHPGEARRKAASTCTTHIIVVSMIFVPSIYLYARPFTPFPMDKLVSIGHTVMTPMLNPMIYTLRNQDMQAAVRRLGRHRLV
Sequence of OR4D11 (Homo sapiens) (Q8NGI4 whole entry): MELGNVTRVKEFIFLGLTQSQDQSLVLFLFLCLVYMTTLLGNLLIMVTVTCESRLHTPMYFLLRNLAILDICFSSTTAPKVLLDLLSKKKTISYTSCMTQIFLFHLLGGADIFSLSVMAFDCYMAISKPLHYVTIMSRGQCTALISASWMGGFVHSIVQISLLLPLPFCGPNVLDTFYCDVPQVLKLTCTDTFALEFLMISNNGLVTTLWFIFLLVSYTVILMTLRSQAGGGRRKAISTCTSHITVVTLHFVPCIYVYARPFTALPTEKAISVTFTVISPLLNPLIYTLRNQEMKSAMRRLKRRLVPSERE
Sequence of OR4E1 (Homo sapiens) (P0C645 whole entry): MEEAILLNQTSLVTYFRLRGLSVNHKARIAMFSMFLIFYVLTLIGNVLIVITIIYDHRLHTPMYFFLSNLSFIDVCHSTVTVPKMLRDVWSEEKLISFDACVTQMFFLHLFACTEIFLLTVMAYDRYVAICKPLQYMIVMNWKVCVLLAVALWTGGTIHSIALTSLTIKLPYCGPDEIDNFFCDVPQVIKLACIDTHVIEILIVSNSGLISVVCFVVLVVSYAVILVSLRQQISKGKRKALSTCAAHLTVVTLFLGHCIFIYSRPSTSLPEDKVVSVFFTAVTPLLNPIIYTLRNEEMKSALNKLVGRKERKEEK

CC(CO)CS (stereo unspecified)
inactive: OR4D1 (Homo sapiens) | OR4D10 (Homo sapiens) | OR4D11 (Homo sapiens) | OR4D2 (Homo sapiens) | OR4D5 (Homo sapiens) | OR4D6 (Homo sapiens) | OR4D9 (Homo sapiens) | OR4E2 (Homo sapiens) | OR4F15 (Homo sapiens)

CC(C)=CCCC(C)=CCO
inactive: OR4E2

CC(=O)c1c(C)c([N+](=O)[O-])c(C(C)(C)C)c([N+](=O)[O-])c1C
inactive: OR4D1 (Homo sapiens) | OR4D10 (Homo sapiens) | OR4D11 (Homo sapiens) | OR4D2 (Homo sapiens) | OR4D5 (Homo sapiens) | OR4D6 (Homo sapiens) | OR4D9 (Homo sapiens) | OR4E1 (Homo sapiens) | OR4E2 (Homo sapiens) | OR4F15 (Homo sapiens)

CCCCC(S)C(C)CO (stereo unspecified)
inactive: OR4D1 (Homo sapiens) | OR4D10 (Homo sapiens) | OR4D11 (Homo sapiens) | OR4D2 (Homo sapiens) | OR4D5 (Homo sapiens) | OR4D6 (Homo sapiens) | OR4D9 (Homo sapiens) | OR4E2 (Homo sapiens) | OR4F15 (Homo sapiens)

CCC1OC(C)=C(O)C1=O (stereo unspecified)
not listed: OR4E1 (Homo sapiens)
inactive: all other assays above

CC1=C(O)C(=O)OC1C (stereo unspecified)
not listed: OR4E1 (Homo sapiens)
inactive: all other assays above

CC1=NC(C)C(C)S1 (stereo unspecified)
not listed: OR4E1 (Homo sapiens)
inactive: all other assays above

CCCCCCC=CCCC=O
not listed: OR4E1 (Homo sapiens) | OR4CF | OR4E2 A119T
inactive: all other assays above

CCC1OC(=O)C(O)=C1C (stereo unspecified)
not listed: OR4E1 (Homo sapiens)
inactive: all other assays above

Cc1cnc(C)c(C)n1
not listed: OR4E1 (Homo sapiens)
inactive: all other assays above

CCCCCC(=O)C(C)C(C)=O (stereo unspecified)
inactive: OR4D1 (Homo sapiens) | OR4D10 (Homo sapiens) | OR4D11 (Homo sapiens) | OR4D2 (Homo sapiens) | OR4D5 (Homo sapiens) | OR4D6 (Homo sapiens) | OR4D9 (Homo sapiens) | OR4E2 (Homo sapiens) | OR4F15 (Homo sapiens)

CC1CCCCCCCCCCCCC(=O)C1 (stereo unspecified)
inactive: OR4D1 (Homo sapiens) | OR4D10 (Homo sapiens) | OR4D11 (Homo sapiens) | OR4D2 (Homo sapiens) | OR4D5 (Homo sapiens) | OR4D6 (Homo sapiens) | OR4D9 (Homo sapiens) | OR4E1 (Homo sapiens) | OR4E2 (Homo sapiens) | OR4F15 (Homo sapiens)

CCCC(S)CCOC(C)=O (stereo unspecified)
not listed: OR4E1 (Homo sapiens)
inactive: all other assays above

CC1=C(O)C(=O)C(C)O1 (stereo unspecified)
not listed: OR4E1 (Homo sapiens)
inactive: all other assays above

CCCCCC(S)C(C)CO (stereo unspecified)
inactive: OR4D1 (Homo sapiens) | OR4D10 (Homo sapiens) | OR4D11 (Homo sapiens) | OR4D2 (Homo sapiens) | OR4D5 (Homo sapiens) | OR4D6 (Homo sapiens) | OR4D9 (Homo sapiens) | OR4E2 (Homo sapiens) | OR4F15 (Homo sapiens)

CCC(S)C(C)CO (stereo unspecified)
inactive: OR4D1 (Homo sapiens) | OR4D10 (Homo sapiens) | OR4D11 (Homo sapiens) | OR4D2 (Homo sapiens) | OR4D5 (Homo sapiens) | OR4D6 (Homo sapiens) | OR4D9 (Homo sapiens) | OR4E2 (Homo sapiens) | OR4F15 (Homo sapiens)
